The list is not random: actives were taken first. Their share in the collection is about 2.1%.
TNAP act mid DEA – human TNAP enzyme activators, primary screen, biochemical, luminescent, intermediate phosphate acceptor level; 64,000 tested, under 10 active; purified TNAP, CDP-star luminescence, 100 mM DEA, 30 min; active compounds read high; scale: 0 levamisole-inhibited, 1 vehicle-only enzyme; AID 813, 2007; Alkaline phosphatase, tissue-nonspecific isozyme (Homo sapiens), P05186; activation factor at 20 µM;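 active = activation factor of at least 2 at 20 µM, relative to controls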
E coli RNAP – E. coli RNAP inhibitors, biochemical | E. coli RNA polymerase, fluorescence transcription assay | inhibition, %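 (tested at 10 µM)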 | 0.2% of 62,000 active; in the data active = inhibition above about 20%;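 also: 0% = enzyme without compound and 100% = no enzyme blank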
SF-1 act – activators of human SF-1, primary screen, cell-based, CHO-K1, Gal4-SF-1 LBD, luciferase luminescence | CHO-K1 Gal4-SF-1 LBD luciferase reporter; % increase over DMSO SF-1-specific signal | activation, % at 10 µM | 1.9% of 65,000 active;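 active = activation above the mean activation of all tested compounds plus 3 SD, cut at about 50% in these data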
Target sequence (Q13285 whole entry, looked up, the tested form may be a part): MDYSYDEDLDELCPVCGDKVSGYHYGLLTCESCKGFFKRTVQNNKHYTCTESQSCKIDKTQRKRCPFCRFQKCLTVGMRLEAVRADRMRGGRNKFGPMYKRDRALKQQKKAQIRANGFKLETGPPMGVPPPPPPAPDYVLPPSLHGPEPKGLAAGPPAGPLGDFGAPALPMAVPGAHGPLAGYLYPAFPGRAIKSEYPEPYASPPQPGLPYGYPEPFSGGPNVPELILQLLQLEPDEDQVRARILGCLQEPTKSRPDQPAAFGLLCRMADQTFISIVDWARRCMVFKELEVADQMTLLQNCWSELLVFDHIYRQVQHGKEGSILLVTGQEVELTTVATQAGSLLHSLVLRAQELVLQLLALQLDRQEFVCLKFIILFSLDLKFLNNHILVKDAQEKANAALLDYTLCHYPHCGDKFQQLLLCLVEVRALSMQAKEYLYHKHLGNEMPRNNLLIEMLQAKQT
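System: CHO-K1 cells with Gal4–hSF-1 LBD chimera plus Gal4-driven luciferase; quantity: 4,000 CHO-K1 cells per well; compound: one dose, 10 µM compound, 1% DMSO; times: 20 h compound treatment, 37 °C; measured by: SteadyLite luciferase luminescence; read-out: percent activation versus DMSO; benchmarks: DMSO and mock-transfected background; replicates: one test per compound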
RORA act – activators of orphan receptor RORA, primary screen, cell-based, luminescence; activation, % at 10 µM; CHO-K1 Gal4-RORA LBD luciferase reporter; percent increase over mock-subtracted basal signal; 1.5% of 65,000 active; Nuclear receptor ROR-alpha (Homo sapiens), P35398;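 active = activation above the mean of all tested compounds plus 3 SD, cut at about 49% in these data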;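 also: 0% = DMSO-treated RORA cells and 100% = added signal equal to DMSO minus mock-transfected cells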
MT1-MMP txn act – MT1-MMP promoter reporter activation – cell-based, luciferase luminescence, primary screen. HT1080 MT1-MMP promoter luciferase reporter, overnight; active compounds read high. AID 750, 2007. activation factor at 10 µM. 0.16% of 86,000 active;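 active = activation factor of at least 2 for MT1-MMP transcription at 10 µM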
An asterisk follows results filed as active.

Results for CCOc1cc(-c2nnc(-c3ccco3)o2)cc(OCC)c1OCC ?
TNAP act mid DEA: 1; SF-1 act: -5; RORA act: -11; MT1-MMP txn act: 1

How did CCOc1ccc(-c2cc(C(=O)N3CCN(C)CC3)c3ccccc3n2)cc1 do in these assays?
TNAP act mid DEA: 1; E coli RNAP: -4; SF-1 act: 35; RORA act: 36; MT1-MMP txn act: 1.2

Results for CC1CCN(Cc2nc(-c3ccccc3)no2)CC1 ?
TNAP act mid DEA: 0.9; E coli RNAP: 9; SF-1 act: 51*; RORA act: 19; MT1-MMP txn act: 1.5

How did c1ccc(OCc2nc(-c3ccccc3)no2)cc1 do in these assays?
TNAP act mid DEA: 0.9; E coli RNAP: -13; SF-1 act: 56*; RORA act: 40; MT1-MMP txn act: 1.6

How did COc1ccccc1C(=O)Nc1ccc2c(c1)OCO2 do in these assays?
TNAP act mid DEA: 0.9; E coli RNAP: 7

Results for Cn1nnc(NC(=O)c2cccc(OCc3ccccc3)c2)n1 ?
TNAP act mid DEA: 1.1; E coli RNAP: 4; SF-1 act: 48; RORA act: 54*; MT1-MMP txn act: 1

What do the screens show for `O=C1N(O)C2(C=CCCC2)/C(=N\O)C12CCCCC2` (stereo unspecified)?
TNAP act mid DEA: 1; E coli RNAP: 34*; SF-1 act: -19; RORA act: -11; MT1-MMP txn act: 1.1

What do the screens show for `CCOc1ccc(-c2nnc(-c3ccco3)o2)cc1OCC`?
TNAP act mid DEA: 0.9; E coli RNAP: 8; SF-1 act: 42; RORA act: 22; MT1-MMP txn act: 2.1*

What do the screens show for `Cn1c(=O)c(C(=O)Nc2cnccn2)c(O)c2ccccc21`?
TNAP act mid DEA: 0.9; SF-1 act: 29; RORA act: 52*; MT1-MMP txn act: 1.6

What do the screens show for `Clc1cccc(Nc2ncnc3c2cnn3-c2ccccc2)c1`?
TNAP act mid DEA: 1; E coli RNAP: 3; SF-1 act: 45; RORA act: 29; MT1-MMP txn act: 1

How did Cn1c(-c2ccc(F)cc2)cnc1SCC(=O)Nc1ccccc1N1CCOCC1 do in these assays?
TNAP act mid DEA: 0.9; E coli RNAP: 4; SF-1 act: 70*; RORA act: 39; MT1-MMP txn act: 1

Results for Nc1ccc(O)c(-c2nc3ccccc3s2)c1 ?
TNAP act mid DEA: 0.9; E coli RNAP: 1; SF-1 act: 40; RORA act: 22; MT1-MMP txn act: 2.1*

How did COC(=O)C1(CC(C)C)C=CCN1C(=O)c1ccccc1 (stereo unspecified) do in these assays?
MT1-MMP txn act: 1

How did O=C(Nc1ccc2c(c1)OCO2)c1ccc(Br)s1 do in these assays?
TNAP act mid DEA: 0.9; E coli RNAP: 1; SF-1 act: 49; RORA act: 69*

Results for Clc1ccc(Cl)c2sc(N3CCOCC3)nc12 ?
TNAP act mid DEA: 0.9; E coli RNAP: 4; SF-1 act: 40; RORA act: 7; MT1-MMP txn act: 1.3

What do the screens show for `O=C(NCCc1c[nH]c2ccccc12)c1cnc2sccn2c1=O`?
TNAP act mid DEA: 1; E coli RNAP: -1; SF-1 act: 60*; RORA act: 38; MT1-MMP txn act: 1.8

Results for O=C(Nc1ccc(-c2nc3ccccc3[nH]2)cc1)C1CCCO1 (stereo unspecified) ?
TNAP act mid DEA: 0.9; E coli RNAP: 4; SF-1 act: 18; RORA act: -1; MT1-MMP txn act: 0.2

What do the screens show for `COc1ccc(-c2nc(C#N)c(NCC3CCCO3)o2)cc1OC` (stereo unspecified)?
TNAP act mid DEA: 1; E coli RNAP: -2; SF-1 act: 19; RORA act: 53*; MT1-MMP txn act: 1.4

What do the screens show for `COc1ccc(Cn2c(C3CC3)nc3ccc(NC(=O)c4ccco4)cc3c2=O)cc1`?
TNAP act mid DEA: 0.9; E coli RNAP: 6; SF-1 act: 59*; RORA act: 44; MT1-MMP txn act: 1.6

Results for O=C1N=C(N2CCOCC2)S/C1=C1\C(=O)N(Cc2ccccc2)c2ccccc21 ?
TNAP act mid DEA: 0.8; E coli RNAP: 1; SF-1 act: 30; RORA act: 42; MT1-MMP txn act: 1.4

How did COc1ccc(CCC(=O)Nc2ccc3c(c2)OCCO3)cc1 do in these assays?
TNAP act mid DEA: 0.9; E coli RNAP: 9; SF-1 act: -13; RORA act: 56*; MT1-MMP txn act: 1.3

Results for CCOC(=O)C(=O)Nc1nnc(C2CCCCC2)s1 ?
MT1-MMP txn act: 1.1

How did O=C(NCC1CCCO1)c1cccs1 (stereo unspecified) do in these assays?
TNAP act mid DEA: 0.9; E coli RNAP: 4; SF-1 act: 10; RORA act: -1; MT1-MMP txn act: 1.2

Results for CCOC(=O)N1CCC(N2Cc3cccc(C(=O)NC(C)c4ccc5c(c4)OCCO5)c3C2=O)CC1 (stereo unspecified) ?
TNAP act mid DEA: 0.9; E coli RNAP: -9; SF-1 act: -9; RORA act: 2; MT1-MMP txn act: 1

What do the screens show for `Cc1csc(NC(=O)c2cccs2)n1`?
TNAP act mid DEA: 0.9; E coli RNAP: 13; SF-1 act: 53*; RORA act: 18; MT1-MMP txn act: 1.3

Results for CCOC(=O)Cc1csc(NC(=O)c2cccs2)n1 ?
TNAP act mid DEA: 0.9; E coli RNAP: 5; SF-1 act: 43; RORA act: 22; MT1-MMP txn act: 1.4

How did CCCn1cnc2c(cnn2-c2ccc(F)cc2)c1=O do in these assays?
TNAP act mid DEA: 0.9; E coli RNAP: 3; SF-1 act: 52*; RORA act: 34; MT1-MMP txn act: 1.5

Results for CCSC1=C(C#N)C(c2ccc(C)s2)CC(=O)N1 (stereo unspecified) ?
TNAP act mid DEA: 0.8; E coli RNAP: 9; SF-1 act: -20; RORA act: -2; MT1-MMP txn act: 1.1

What do the screens show for `c1ccc(-c2nnc(-c3ccco3)o2)cc1`?
TNAP act mid DEA: 1; E coli RNAP: 0; SF-1 act: 51*; RORA act: 23; MT1-MMP txn act: 1.7

How did CC(C)c1ccc(C(=O)CSc2ncn[nH]2)cc1 do in these assays?
TNAP act mid DEA: 1; E coli RNAP: 8; SF-1 act: 53*; RORA act: 53*; MT1-MMP txn act: 1.4

How did COc1cccc(-c2cn3nc(C)c(C)nc3n2)c1 do in these assays?
TNAP act mid DEA: 0.9; E coli RNAP: 5; SF-1 act: 24; RORA act: 37; MT1-MMP txn act: 1.2

Results for Nc1c(C(=O)NC2CCCC2)sc2nc(-c3cccs3)ccc12 ?
TNAP act mid DEA: 0.9; E coli RNAP: 3; SF-1 act: 60*; RORA act: 20; MT1-MMP txn act: 1

How did CCc1ccccc1NC(=O)N[C@@H](C)C(=O)OC do in these assays?
TNAP act mid DEA: 1; E coli RNAP: -4; SF-1 act: 8; RORA act: -7; MT1-MMP txn act: 1.1

What do the screens show for `O=S(=O)(NCCOCC(F)(F)F)c1ccc2oc3ccccc3c2c1`?
TNAP act mid DEA: 0.9; E coli RNAP: -4; SF-1 act: -9; RORA act: -13; MT1-MMP txn act: 1.1

From PubChem
